ChEMBL document CHEMBL4052595, “Application of Residual Dipolar Couplings and Selective Quantitative NOE to Establish the Structures of Tetranortriterpenoids from Xylocarpus rumphii” (J Nat Prod, 2017)
Active and inactive are the calls of the source.

How the values were obtained:
Type in all cases: functional, cell-based
BT-549 = assay: Growth inhibition of human BT549 cells at 10^-5 M incubated for 48 hrs by sulforhodamine B assay
How it was run: (§1)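 Run in the NCI59 one-dose cell-line screen, with each compound tested at a single concentration of 1 × 10−5 M.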

T47D = assay: Growth inhibition of human T47D cells at 10^-5 M incubated for 48 hrs by sulforhodamine B assay
How it was run: (§2)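 Tested at a single concentration of 1 × 10−5 M as part of the NCI59 cell-line one-dose screen.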

Hs-578T = assay: Growth inhibition of human Hs 578T cells at 10^-5 M incubated for 48 hrs by sulforhodamine B assay; how it was run: as §1
MCF7 = assay: Growth inhibition of human MCF7 cells at 10^-5 M incubated for 48 hrs by sulforhodamine B assay; how it was run: as §1
MDA-MB-231 = assay: Growth inhibition of human MDA-MB-231 cells at 10^-5 M incubated for 48 hrs by sulforhodamine B assay; how it was run: as §1
DU-145 = assay: Growth inhibition of human DU145 cells at 10^-5 M incubated for 48 hrs by sulforhodamine B assay; how it was run: as §1
UO-31 = assay: Growth inhibition of human UO31 cells at 10^-5 M incubated for 48 hrs by sulforhodamine B assay; how it was run: as §2
PC-3 = assay: Growth inhibition of human PC3 cells at 10^-5 M incubated for 48 hrs by sulforhodamine B assay; how it was run: as §1
SN12C = assay: Growth inhibition of human SN12C cells at 10^-5 M incubated for 48 hrs by sulforhodamine B assay; how it was run: as §1
TK-10 = assay: Growth inhibition of human TK10 cells at 10^-5 M incubated for 48 hrs by sulforhodamine B assay; how it was run: as §2
RXF 393 = assay: Growth inhibition of human RXF393 cells at 10^-5 M incubated for 48 hrs by sulforhodamine B assay; how it was run: as §1
ACHN = assay: Growth inhibition of human ACHN cells at 10^-5 M incubated for 48 hrs by sulforhodamine B assay; how it was run: as §1
CAKI-1 = assay: Growth inhibition of human Caki1 cells at 10^-5 M incubated for 48 hrs by sulforhodamine B assay; how it was run: as §1
A498 = assay: Growth inhibition of human A498 cells at 10^-5 M incubated for 48 hrs by sulforhodamine B assay; how it was run: as §1
786-0 = assay: Growth inhibition of human 786-0 cells at 10^-5 M incubated for 48 hrs by sulforhodamine B assay; how it was run: as §1
NCI/ADR-RES = assay: Growth inhibition of human NCI/ADR-RES cells at 10^-5 M incubated for 48 hrs by sulforhodamine B assay; how it was run: as §1
SK-OV-3 = assay: Growth inhibition of human SKOV3 cells at 10^-5 M incubated for 48 hrs by sulforhodamine B assay; how it was run: as §1
OVCAR-8 = assay: Growth inhibition of human OVCAR8 cells at 10^-5 M incubated for 48 hrs by sulforhodamine B assay; how it was run: as §1
OVCAR-4 = assay: Growth inhibition of human OVCAR4 cells at 10^-5 M incubated for 48 hrs by sulforhodamine B assay; how it was run: as §1
OVCAR-5 = assay: Growth inhibition of human OVCAR5 cells at 10^-5 M incubated for 48 hrs by sulforhodamine B assay; how it was run: as §1
IGROV-1 = assay: Growth inhibition of human IGROV1 cells at 10^-5 M incubated for 48 hrs by sulforhodamine B assay; how it was run: as §1
OVCAR-3 = assay: Growth inhibition of human OVCAR3 cells at 10^-5 M incubated for 48 hrs by sulforhodamine B assay; how it was run: as §1
UACC-62 = assay: Growth inhibition of human UACC62 cells at 10^-5 M incubated for 48 hrs by sulforhodamine B assay; how it was run: as §2
SK-MEL-5 = assay: Growth inhibition of human SK-MEL-5 cells at 10^-5 M incubated for 48 hrs by sulforhodamine B assay; how it was run: as §1
UACC-257 = assay: Growth inhibition of human UACC257 cells at 10^-5 M incubated for 48 hrs by sulforhodamine B assay; how it was run: as §2
SK-MEL-28 = assay: Growth inhibition of human SK-MEL-28 cells at 10^-5 M incubated for 48 hrs by sulforhodamine B assay; how it was run: as §1
MDA-MB-435 = assay: Growth inhibition of human MDA-MB-435 cells at 10^-5 M incubated for 48 hrs by sulforhodamine B assay; how it was run: as §1
SK-MEL-2 = assay: Growth inhibition of human SK-MEL-2 cells at 10^-5 M incubated for 48 hrs by sulforhodamine B assay; how it was run: as §1
M14 = assay: Growth inhibition of human M14 cells at 10^-5 M incubated for 48 hrs by sulforhodamine B assay; how it was run: as §1
U-251 = assay: Growth inhibition of human U251 cells at 10^-5 M incubated for 48 hrs by sulforhodamine B assay; how it was run: as §2
LOX IMVI = assay: Growth inhibition of human LOXIMVI cells at 10^-5 M incubated for 48 hrs by sulforhodamine B assay; how it was run: as §1
SNB-19 = assay: Growth inhibition of human SNB19 cells at 10^-5 M incubated for 48 hrs by sulforhodamine B assay; how it was run: as §1
SNB-75 = assay: Growth inhibition of human SNB75 cells at 10^-5 M incubated for 48 hrs by sulforhodamine B assay; how it was run: as §1
SF-539 = assay: Growth inhibition of human SF539 cells at 10^-5 M incubated for 48 hrs by sulforhodamine B assay; how it was run: as §1
SF-268 = assay: Growth inhibition of human SF268 cells at 10^-5 M incubated for 48 hrs by sulforhodamine B assay; how it was run: as §1
SF-295 = assay: Growth inhibition of human SF295 cells at 10^-5 M incubated for 48 hrs by sulforhodamine B assay; how it was run: as §1
SW-620 = assay: Growth inhibition of human SW620 cells at 10^-5 M incubated for 48 hrs by sulforhodamine B assay; how it was run: as §2
HT-29 = assay: Growth inhibition of human HT-29 cells at 10^-5 M incubated for 48 hrs by sulforhodamine B assay; how it was run: as §1
KM12 = assay: Growth inhibition of human KM12 cells at 10^-5 M incubated for 48 hrs by sulforhodamine B assay; how it was run: as §1
HCT-116 = assay: Growth inhibition of human HCT116 cells at 10^-5 M incubated for 48 hrs by sulforhodamine B assay; how it was run: as §1
HCT-15 = assay: Growth inhibition of human HCT15 cells at 10^-5 M incubated for 48 hrs by sulforhodamine B assay; how it was run: as §1
HCC 2998 = assay: Growth inhibition of human HCC2998 cells at 10^-5 M incubated for 48 hrs by sulforhodamine B assay; how it was run: as §1
NCI-H522 = assay: Growth inhibition of human NCI-H522 cells at 10^-5 M incubated for 48 hrs by sulforhodamine B assay; how it was run: as §1
COLO 205 = assay: Growth inhibition of human COLO205 cells at 10^-5 M incubated for 48 hrs by sulforhodamine B assay; how it was run: as §1
NCI-H460 = assay: Growth inhibition of human NCI-H460 cells at 10^-5 M incubated for 48 hrs by sulforhodamine B assay; how it was run: as §1
NCI-H23 = assay: Growth inhibition of human NCI-H23 cells at 10^-5 M incubated for 48 hrs by sulforhodamine B assay; how it was run: as §1
NCI-H322M = assay: Growth inhibition of human NCI-H322M cells at 10^-5 M incubated for 48 hrs by sulforhodamine B assay; how it was run: as §1
NCI-H226 = assay: Growth inhibition of human NCI-H226 cells at 10^-5 M incubated for 48 hrs by sulforhodamine B assay; how it was run: as §1
HOP-62 = assay: Growth inhibition of human HOP62 cells at 10^-5 M incubated for 48 hrs by sulforhodamine B assay; how it was run: as §1
HOP-92 = assay: Growth inhibition of human HOP92 cells at 10^-5 M incubated for 48 hrs by sulforhodamine B assay; how it was run: as §1
A549 = assay: Growth inhibition of human A549/ATCC cells at 10^-5 M incubated for 48 hrs by sulforhodamine B assay; how it was run: as §1
EKVX = assay: Growth inhibition of human EKVX cells at 10^-5 M incubated for 48 hrs by sulforhodamine B assay; how it was run: as §1
SR = assay: Growth inhibition of human SR cells at 10^-5 M incubated for 48 hrs by sulforhodamine B assay; how it was run: as §1
MOLT-4 = assay: Growth inhibition of human MOLT4 cells at 10^-5 M incubated for 48 hrs by sulforhodamine B assay; how it was run: as §1
RPMI-8226 = assay: Growth inhibition of human RPMI8226 cells at 10^-5 M incubated for 48 hrs by sulforhodamine B assay; how it was run: as §1
K562 = assay: Growth inhibition of human K562 cells at 10^-5 M incubated for 48 hrs by sulforhodamine B assay; how it was run: as §1
CCRF-CEM = assay: Growth inhibition of human CCRF-CEM cells at 10^-5 M incubated for 48 hrs by sulforhodamine B assay; how it was run: as §1
HL-60(TB) = assay: Growth inhibition of human HL-60(TB) cells at 10^-5 M incubated for 48 hrs by sulforhodamine B assay
How it was run: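 Run in the NCI59 cell-line one-dose screen, with each compound tested at a single concentration of 1 × 10−5 M.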

Measured: growth inhibition (GI)

COC(=O)C[C@H]1C(C)(C)[C@H](OC(=O)C(C)C)[C@@H]2[C@@H](OC(=O)C(C)C)[C@@]34O[C@]2(O)[C@]1(C)[C@H]3CC[C@]1(C)[C@H]4CC(=O)O[C@H]1c1ccoc1
inactive: all assays above

COC(=O)C[C@H]1[C@@]2(C)C[C@@]34O[C@@]5(C)O[C@]6([C@@H]7CC(=O)O[C@@H](c8ccoc8)[C@]7(C)CC[C@]6(O5)[C@@]13C)[C@@H](OC(C)=O)[C@@]4(OC(C)=O)[C@H]2OC(C)=O
inactive: all assays above
